Experiment [1] has as its system Beta-TC6. Description: Percent efficacy of compound for the in vitro inhibition of insulin release from murine beta-TC6 cells. It is filed as functional, Mus musculus. The procedure, abridged:
(§1)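 βTC6 cells washed twice in NN buffer (pH-buffered Krebs-type saline with HEPES) plus 0.1% BSA, preincubated 60 min, then incubated 3 h with 22 mM glucose, 0.1 mM IBMX and serial compound dilutions. Supernatant insulin measured by competition ELISA against rat insulin standards with peroxidase-labelled insulin and TMB read-out. EC50 (potency) and percentage inhibition (efficacy) derived from curves; at least two experiments.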

The species entered for experiment [2] is Rattus norvegicus. In words: In vitro ability to relax phenylephrine contracted rat aorta rings. It is filed as functional.
Experiment [3] in a line: In vitro membrane potential on murine beta-TC3 cells. In kind it is functional. To be noted: Mus musculus.
Experiment [4] relates to Beta-TC6. Description: In vitro inhibition of insulin release from murine beta-TC6 cells. In kind it is functional, cell-based. The note with it: Mus musculus. A digest of the protocol:
as §1

Experiment [5] in a line: In vitro membrane potential on murine beta-TC3 cells; NA= not active. In kind it is functional, Mus musculus.
A short description of experiment [6]: In vitro membrane potential on murine betaTC3 cells; NA=not active. It is filed as functional, Mus musculus.
Experiment [7] is filed under the species Rattus norvegicus. In words: Compound was evaluated for the inhibition of insulin release from rat islets. It is filed as functional. A digest of the protocol: (§2)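 Rat islets isolated by collagenase digestion and Ficoll gradient (40–13%), cultured overnight in RPMI/10% FCS/11 mM glucose, then 10 islets per well overnight in DMEM/10% FCS/3 mM glucose. Tested as for βTC6: NN buffer with 0.1% BSA, 3 h with 22 mM glucose and compound dilutions, no IBMX; insulin by competition ELISA.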

Experiment [8] is filed under the species Rattus norvegicus. In words: Concentration required for the inhibition of insulin release from rat islets. In kind it is functional. A digest of the protocol: as §2

SMILES strings stand for the structures.

For orientation: IC50 means the concentration at which inhibition is half-maximal. A high value points to weaker potency in that assay. The compound `CC(/N=C(\NC#N)Nc1cccc(C(F)(F)F)c1)C(C)(C)C` (configuration not stated) gave an Efficacy with Beta-TC6 [1] of 29%. The IC50 in the experiment listed under Rattus norvegicus [2] is 88 µM; in experiment [3], above 100 µM; in the experiment with Beta-TC6 [4], above 100 µM.

In the experiment on Beta-TC6 [1], `CC(C)CC/N=C(\NC#N)Nc1cc(Cl)cc(Cl)c1` showed an Efficacy of 72%. Also, the IC50 in the experiment listed under Rattus norvegicus [2] stood at 18.7 µM; in experiment [3] it was 4 µM; in the experiment on Beta-TC6 [4] it was 0.7 µM.

Take `CCC(C)(C)/N=C(\NC#N)Nc1cccnc1`: the concentration for half-maximal inhibition (IC50) in the experiment filed under Rattus norvegicus [2] was 0.25 µM.

Turning to `CCC(C)(C)/N=C(\NC#N)Nc1cc(C(F)(F)F)cc(C(F)(F)F)c1`, the results for the IC50 (in the experiment listed under Rattus norvegicus [2]; in experiment [5]) were 0.9 µM and “Not Active”, respectively.

With `CCC/N=C(\NC#N)Nc1cc(Cl)cc(Cl)c1`, the Efficacy in the experiment with Beta-TC6 [1] is on record as 50%. In addition, the figures for the IC50 (in the experiment listed under Rattus norvegicus [2]; in experiment [3]; in the experiment with Beta-TC6 [4]) were 31 µM, 36 µM and 3.7 µM, respectively.

As to `CCC(C)(C)/N=C(\NC#N)Nc1cc(Cl)cc(Cl)c1`, the IC50 entry in experiment [6] was “Not Active”; in the experiment listed under Rattus norvegicus [2], 0.3 µM; with Beta-TC6 [4], 2.3 µM. This compound also yielded an Efficacy in the experiment with Beta-TC6 [1] of 57%.

In the experiment with Beta-TC6 [1], `CC(C)CC/N=C(\NC#N)Nc1cc(C(F)(F)F)cc(C(F)(F)F)c1` gave an Efficacy of 77%. Besides, the half-inhibitory concentration (IC50) in the experiment listed under Rattus norvegicus [2] worked out at 5.6 µM; in experiment [3] it was 0.5 µM; in the experiment with Beta-TC6 [4] it was 2 µM.

As for `CC1=Nc2ccc(Cl)cc2S(=O)(=O)N1` [DIAZOXIDE], the Efficacy with Beta-TC6 [1] amounted to 23%. Moreover, the half-maximal inhibitory concentration (IC50) in the experiment listed under Rattus norvegicus [2] turned out to be 11.5 µM; in the experiment filed under Rattus norvegicus [7], 6.1 µM; in experiment [3] it was 77.4 µM; with Beta-TC6 [4] it was 22.4 µM.

On to `CCC/N=C(\NC#N)Nc1cc(C(F)(F)F)cc(C(F)(F)F)c1`, for which, in the experiment on Beta-TC6 [1], the Efficacy turned out to be 58%. Also, the IC50 amounted to 12.4 µM in the experiment listed under Rattus norvegicus [2], 0.9 µM in experiment [3] and 5 µM in the experiment with Beta-TC6 [4].

For `CC(/N=C(\NC#N)Nc1cc(Cl)cc(Cl)c1)C(C)(C)C` (configuration not stated), in the experiment with Beta-TC6 [1], the Efficacy is on record as 86%. In addition, the IC50 is 0.5 µM in the experiment listed under Rattus norvegicus [2], 19 µM in experiment [3], 26.7 µM in the experiment with Beta-TC6 [4] and 2.2 µM in the experiment filed under Rattus norvegicus [8].

For `CC(/N=C(\NC#N)Nc1cc(C(F)(F)F)cc(C(F)(F)F)c1)C(C)(C)C` (configuration not stated), in the experiment on Beta-TC6 [1], the Efficacy was 78%. Also, the half-inhibitory concentration (IC50) in the experiment listed under Rattus norvegicus [2] is 8.7 µM; in experiment [5], “Not Active”; in the experiment on Beta-TC6 [4] it was 4.6 µM.

Turning to `COc1cc(N/C(=N/CCC(C)C)NC#N)cc(C(F)(F)F)c1`, the Efficacy with Beta-TC6 [1] was determined as 79%. Moreover, the IC50 is 79 µM in the experiment listed under Rattus norvegicus [2], 13 µM in experiment [3], 3.9 µM with Beta-TC6 [4] and 4.8 µM in the experiment filed under Rattus norvegicus [8].

`CC(N/C(=N\C#N)Nc1ccncc1)C(C)(C)C` (configuration not stated) [PINACIDIL ANHYDROUS] came in with a half-maximal inhibitory concentration (IC50) in the experiment filed under Rattus norvegicus [2] of 1.5 µM.
